Experimental data reported in the array DNA melting data of Ke et al. (doi:10.1101/2024.01.08.574731).

Tests used:
[1] = melting temperature; fluorescence melt of hairpins on a sequencing array, two-state fit, raised by 9.35 °C to match UV melts; conditions: sodium 0.088 M
How it was run: (§1)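 To match UV melts, fitted temperatures were raised by 9.35 °C. These fits were bootstrapped two-state models that gave melting temperature and folding enthalpy, combined by inverse variance over four replicates. The input was normalised Cy3 fluorescence of library hairpins with annealed Cy3 and quencher oligos on a sequenced MiSeq flow cell, imaged in 50 mM Na-HEPES pH 8.0, 25 mM NaCl in 2.5 °C steps up to 60 °C.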

[2] = folding enthalpy; higher = less favourable; fluorescence melt of hairpins on a sequencing array, two-state fit; conditions: sodium 0.088 M
How it was run: as §1

GTACTGACGAAAGTCTAC (((..(((....))))))
Tm [1]: 21.8 °C | folding enthalpy [2]: -6.65 kcal/mol

GTACTGCGAAAGCAATAC (((.(((....))).)))
Tm [1]: 37.4 °C | folding enthalpy [2]: -21.6 kcal/mol

GTACTGCGAAAGCATTAC (((.(((....))).)))
Tm [1]: 41.7 °C | folding enthalpy [2]: -22.5 kcal/mol

GTACTGGCGAAAGCCTAC (((..(((....))))))
Tm [1]: 26.3 °C | folding enthalpy [2]: -11 kcal/mol

GTACTGGGAAACCAGTGC (.(((((....))))).)
Tm [1]: 50.2 °C | folding enthalpy [2]: -22.6 kcal/mol

GTACTTCGAAAGAATTAC (((.(((....))).)))
Tm [1]: 32.2 °C | folding enthalpy [2]: -18.6 kcal/mol

GTAGAACCGAAAGGTTAC (((..(((....))))))
Tm [1]: 32.5 °C | folding enthalpy [2]: -13.3 kcal/mol

GTAGAACGAAAGTTGTAC (((.(((....))).)))
Tm [1]: 42.8 °C | folding enthalpy [2]: -31.7 kcal/mol

GTAGAAGGAAACCTCTAC (((((.(....).)))))
Tm [1]: 33.4 °C | folding enthalpy [2]: -18.1 kcal/mol

GTAGAAGGAAACTTCTGC (.(((((....))))).)
Tm [1]: 39 °C | folding enthalpy [2]: -23.1 kcal/mol

GTAGACCGAAAGGTATAC (((.(((....))).)))
Tm [1]: 51.7 °C | folding enthalpy [2]: -36 kcal/mol

GTAGACCGAAAGGTTTAC (((.(((....))).)))
Tm [1]: 48.5 °C | folding enthalpy [2]: -27.9 kcal/mol

GTAGACGAAAGTCACTAC ((((((....)))..)))
Tm [1]: 41.1 °C | folding enthalpy [2]: -14.2 kcal/mol

GTAGACGAAAGTCAGTAC ((((((....)))..)))
Tm [1]: 28.6 °C | folding enthalpy [2]: -9.2 kcal/mol

GTAGACGAAAGTCCTAC ((((((....))).)))
Tm [1]: 36.4 °C | folding enthalpy [2]: -19.7 kcal/mol

GTAGACGAAAGTCGGTAC ((((((....)))..)))
Tm [1]: 34.6 °C | folding enthalpy [2]: -11.8 kcal/mol

GTAGACGAAAGTCGTAC ((((((....))).)))
Tm [1]: 49.9 °C | folding enthalpy [2]: -23.6 kcal/mol

GTAGACGGAAACATCTAC (((((.(....).)))))
Tm [1]: 31 °C | folding enthalpy [2]: -21 kcal/mol

GTAGACGGAAACGTCTGC (.(((((....))))).)
Tm [1]: 55.1 °C | folding enthalpy [2]: -24.6 kcal/mol

GTAGAGGAAACTCTAC ((((((....))))))
Tm [1]: 49.1 °C | folding enthalpy [2]: -25.3 kcal/mol

GTAGAGTCGAAAGACTAC (((..(((....))))))
Tm [1]: 35.1 °C | folding enthalpy [2]: -10.8 kcal/mol

GTAGATGGAAACACCTAC ((((.((....)).))))
Tm [1]: 32.9 °C | folding enthalpy [2]: -20.9 kcal/mol

GTAGCACCGAAAGGTTAC (((..(((....))))))
Tm [1]: 29.2 °C | folding enthalpy [2]: -8.52 kcal/mol

GTAGCACGAAAGTGGTAC (((.(((....))).)))
Tm [1]: 60.9 °C | folding enthalpy [2]: -33.7 kcal/mol

GTAGCCCGAAAGGGATAC (((.(((....))).)))
Tm [1]: 64.3 °C | folding enthalpy [2]: -33.7 kcal/mol

GTAGCCCGAAAGGGTAC (((.(((....))))))
Tm [1]: 48.6 °C | folding enthalpy [2]: -17.7 kcal/mol

GTAGCCGAAAGGCGCTAC ((((((....)))..)))
Tm [1]: 42.8 °C | folding enthalpy [2]: -9.33 kcal/mol

GTAGCCGAAAGGCGTAC ((((((....))).)))
Tm [1]: 57.5 °C | folding enthalpy [2]: -15.7 kcal/mol

GTAGCCGAAAGGCTTAC ((((((....))).)))
Tm [1]: 43.1 °C | folding enthalpy [2]: -10.3 kcal/mol

GTAGCCGGAAACGGCTGC (.(((((....))))).)
Tm [1]: 60.9 °C | folding enthalpy [2]: -15.9 kcal/mol

GTAGCGGAAACGCTAC ((((((....))))))
Tm [1]: 65.3 °C | folding enthalpy [2]: -30.2 kcal/mol

GTAGCGGGAAACCGTTAC (((.(((....))).)))
Tm [1]: 47.8 °C | folding enthalpy [2]: -30.2 kcal/mol

GTAGCTGGAAACAACTAC ((((.((....)).))))
Tm [1]: 35.9 °C | folding enthalpy [2]: -27.2 kcal/mol

GTAGCTGGAAACAGCTGC (.(((((....))))).)
Tm [1]: 55.2 °C | folding enthalpy [2]: -26.3 kcal/mol

GTAGCTGGAAACGGTTAC (((.(.(....).).)))
Tm [1]: 28.9 °C | folding enthalpy [2]: -18.7 kcal/mol

GTAGGAGGAAACCCCTAC (((((.(....).)))))
Tm [1]: 38.3 °C | folding enthalpy [2]: -32.4 kcal/mol

GTAGGCGAAAGCCATAC ((((((....))).)))
Tm [1]: 43.8 °C | folding enthalpy [2]: -11.2 kcal/mol

GTAGGCGAAAGCCCATAC ((((((....)))..)))
Tm [1]: 28.2 °C | folding enthalpy [2]: -8.87 kcal/mol

GTAGGCGAAAGCCCTTAC ((((((....)))..)))
Tm [1]: 37.9 °C | folding enthalpy [2]: -9.27 kcal/mol

GTAGGCGAAAGCCGATAC ((((((....)))..)))
Tm [1]: 41.5 °C | folding enthalpy [2]: -10.1 kcal/mol

GTAGGCGAAAGCCGTAC ((((((....))).)))
Tm [1]: 57.3 °C | folding enthalpy [2]: -13 kcal/mol

GTAGGCGAAAGCCTGTAC ((((((....)))..)))
Tm [1]: 34.6 °C | folding enthalpy [2]: -9.44 kcal/mol

GTAGGCGGAAACGTCTAC ((((.((....)).))))
Tm [1]: 53.1 °C | folding enthalpy [2]: -39.1 kcal/mol

GTAGGGGAAACCCTAC ((((((....))))))
Tm [1]: 55.4 °C | folding enthalpy [2]: -36.7 kcal/mol

GTAGGGGGAAACCCTTAC (((.(((....))).)))
Tm [1]: 42 °C | folding enthalpy [2]: -17.4 kcal/mol

GTAGGTGGAAACACCTAC (((((((....)))))))
Tm [1]: 60.5 °C | folding enthalpy [2]: -36.7 kcal/mol

GTAGTACCGAAAGGTTAC (((..(((....))))))
Tm [1]: 29.8 °C | folding enthalpy [2]: -11.1 kcal/mol

GTAGTACGAAAGTATTAC (((.(((....))).)))
Tm [1]: 41.5 °C | folding enthalpy [2]: -31.3 kcal/mol

GTAGTAGGAAACTACTGC (.(((((....))))).)
Tm [1]: 45.7 °C | folding enthalpy [2]: -27.5 kcal/mol

GTAGTCCGAAAGGATAC (((.(((....))))))
Tm [1]: 38 °C | folding enthalpy [2]: -15.8 kcal/mol

GTAGTCGAAAGACTGTAC ((((((....)))..)))
Tm [1]: 32.1 °C | folding enthalpy [2]: -13.8 kcal/mol

GTAGTCGGAAACAACTAC (((((.(....).)))))
Tm [1]: 33.6 °C | folding enthalpy [2]: -24.5 kcal/mol

GTAGTCGGAAACGACCAC ((.((((....)))).))
Tm [1]: 37.4 °C | folding enthalpy [2]: -14.5 kcal/mol

GTAGTCTCGAAAGAGTAC (((..(((....))))))
Tm [1]: 31.9 °C | folding enthalpy [2]: -17.3 kcal/mol

GTAGTGAAAACTAC (((((....)))))
Tm [1]: 45.1 °C | folding enthalpy [2]: -22.3 kcal/mol

GTAGTGCGAAAGCATAC (((.(((....))))))
Tm [1]: 40.5 °C | folding enthalpy [2]: -12.6 kcal/mol

GTAGTGGGAAACCACTGC (.(((((....))))).)
Tm [1]: 50.6 °C | folding enthalpy [2]: -19.4 kcal/mol

GTAGTGGGAAACCATTGC (.(.(((....))).).)
Tm [1]: 24.3 °C | folding enthalpy [2]: -10.3 kcal/mol

GTAGTGGGAAACTACTAC (((((.(....).)))))
Tm [1]: 47.5 °C | folding enthalpy [2]: -31.7 kcal/mol

GTAGTTCGAAAGAAGTAC (((.(((....))).)))
Tm [1]: 46 °C | folding enthalpy [2]: -25 kcal/mol

GTAGTTGGAAACAACTGC (.(((((....))))).)
Tm [1]: 47.6 °C | folding enthalpy [2]: -18 kcal/mol

GTAGTTGGAAACAATTAC (((.(((....))).)))
Tm [1]: 34.2 °C | folding enthalpy [2]: -23.4 kcal/mol

GTAGTTGGAAACGATTAC (((.(.(....).).)))
Tm [1]: 30.9 °C | folding enthalpy [2]: -13.7 kcal/mol

GTATAAGGAAACTTGTAC (((.(((....))).)))
Tm [1]: 31.5 °C | folding enthalpy [2]: -17.1 kcal/mol

GTATACCGAAAGGTCTAC (((.(((....))).)))
Tm [1]: 40.7 °C | folding enthalpy [2]: -22.4 kcal/mol

GTATACCGAAAGGTGTAC (((.(((....))).)))
Tm [1]: 51.6 °C | folding enthalpy [2]: -27.6 kcal/mol

GTATACCGAAAGGTTTAC (((.(((....))).)))
Tm [1]: 43.3 °C | folding enthalpy [2]: -27.5 kcal/mol

GTATACGAAAGTACTAC ((((((....))).)))
Tm [1]: 27.6 °C | folding enthalpy [2]: -13.1 kcal/mol

GTATAGCGAAAGCTCTAC (((.(((....))).)))
Tm [1]: 39.7 °C | folding enthalpy [2]: -17.3 kcal/mol

GTATATGAAAATATAC ((((((....))))))
Tm [1]: 39.1 °C | folding enthalpy [2]: -23.7 kcal/mol

GTATATGGAAACATGTAC (((.(((....))).)))
Tm [1]: 37.2 °C | folding enthalpy [2]: -29.6 kcal/mol

GTATCACGAAAGTGGTAC (((.(((....))).)))
Tm [1]: 52.8 °C | folding enthalpy [2]: -27.9 kcal/mol

GTATCAGCGAAAGCTTAC (((..(((....))))))
Tm [1]: 26.3 °C | folding enthalpy [2]: -8.4 kcal/mol

GTATCCCCGAAAGGGTAC (((..(((....))))))
Tm [1]: 35.5 °C | folding enthalpy [2]: -14.8 kcal/mol

GTATCCCGAAAGGGGTAC (((.(((....))).)))
Tm [1]: 55.6 °C | folding enthalpy [2]: -38.2 kcal/mol

GTATCCGAAAGGAAATAC ((((((....)))..)))
Tm [1]: 31 °C | folding enthalpy [2]: -16.8 kcal/mol

GTATCCGAAAGGAGTTAC ((((((....)))..)))
Tm [1]: 25.3 °C | folding enthalpy [2]: -14.9 kcal/mol

GTATCCGGAAACGAATAC ((((.((....)).))))
Tm [1]: 33.5 °C | folding enthalpy [2]: -26.5 kcal/mol

GTATCGCGAAAGCGTAC (((.(((....))))))
Tm [1]: 44.5 °C | folding enthalpy [2]: -12.1 kcal/mol

GTATGACGAAAGTCGTAC (((.(((....))).)))
Tm [1]: 53.8 °C | folding enthalpy [2]: -30.3 kcal/mol

GTATGCCGAAAGGCTTAC (((.(((....))).)))
Tm [1]: 50.6 °C | folding enthalpy [2]: -19 kcal/mol

GTATGCGAAAGCACATAC ((((((....)))..)))
Tm [1]: 31.8 °C | folding enthalpy [2]: -11.2 kcal/mol

GTATGCGAAAGCACGTAC ((((((....)))..)))
Tm [1]: 34.1 °C | folding enthalpy [2]: -8.02 kcal/mol

GTATGCGAAAGCACTAC ((((((....))).)))
Tm [1]: 37.3 °C | folding enthalpy [2]: -13.2 kcal/mol

GTATGCGAAAGCATTAC ((((((....))).)))
Tm [1]: 43.4 °C | folding enthalpy [2]: -13.8 kcal/mol

GTATGCGGAAACGCATAC (((((((....)))))))
Tm [1]: 68.2 °C | folding enthalpy [2]: -33.5 kcal/mol

GTATGCGGAAACGTGTAC (((..((....))..)))
Tm [1]: 39.4 °C | folding enthalpy [2]: -30.2 kcal/mol

GTATGGAAACATAC (((((....)))))
Tm [1]: 43.4 °C | folding enthalpy [2]: -23.5 kcal/mol

GTATGGGCGAAAGCCTAC (((..(((....))))))
Tm [1]: 36.9 °C | folding enthalpy [2]: -7.19 kcal/mol

GTATGGGGAAACCCACAC ((.((((....)))).))
Tm [1]: 35.1 °C | folding enthalpy [2]: -18.9 kcal/mol

GTATGGGGAAACCTGTAC (((..((....))..)))
Tm [1]: 32.2 °C | folding enthalpy [2]: -17.1 kcal/mol
